Measured values from different studies.
Protocols differ between the studies behind these lines. Values after ≈ are worked out from the molar mass of the structure shown.

SMILES | target or system | assay | system | setting | measurement | result
O=C(O)CN1C(=O)/C(=C/c2ccc(-c3ccc(N(c4ccccc4)c4ccccc4)cc3)cc2)NC1=S | Streptococcus mutans | microbial growth, broth dilution | ATCC25175 |  | MIC | 62.5 µg/mL (≈ 124 µM)
COc1cc(OC)cc(-c2c(-c3ccccn3)nc3n2CCC3)c1 | Leishmania infantum | parasite growth |  | 5 days, intracellular, amastigote | EC50 | 1260 nM
COc1ccc2occ(/C=C/c3cc(OC)c(OC)c(OC)c3)c(=O)c2c1 | HSC-2 | cell growth or viability, MTT |  | 21 h | CC50 | 5100 nM
Cc1cccc(-c2c(-c3ccccn3)nc3n2CCC3)c1 | Leishmania infantum | parasite growth |  | 5 days, intracellular, amastigote | EC50 | 631 nM
O=C1NC(=S)S/C1=C\c1ccc(-c2ccc(N(c3ccccc3)c3ccccc3)cc2)cc1 | Streptococcus pyogenes | microbial killing, broth dilution | ATCC19615 |  | MBC | > 1000 µg/mL
COc1cccnc1-c1nc2ccccn2c1N(C)c1ccc(F)cc1 | Leishmania infantum | parasite growth |  | intracellular, amastigote | EC50 | 1580 nM
COc1ccc(NC(=O)c2c(Nc3ccccc3)sc(C#N)c2NC(=O)CNc2ccc(C)cc2)cc1 | HCT-116 | cell growth or viability, SRB |  | 100 µM, 48 h | viability | 60.3%
O=C1NC(=S)S/C1=C\c1ccc(-c2ccc(N(c3ccccc3)c3ccccc3)cc2)c2ccccc12 | Streptococcus pyogenes | microbial killing, broth dilution | ATCC19615 |  | MBC | > 1000 µg/mL
COc1ccc(NC(=O)c2c(Nc3ccccc3)sc(C(=O)NN=Cc3ccc(C)cc3)c2NC(C)=O)cc1 | HCT-116 | cell growth or viability, SRB |  | 0.1 µM, 48 h | viability | 80.5%
O=C(O)CN1C(=O)/C(=C/c2ccc(-c3ccc(N(c4ccccc4)c4ccccc4)cc3)cc2)SC1=S | Streptococcus pyogenes | microbial growth, broth dilution | ATCC19615 |  | MIC | 15.6 µg/mL (≈ 29.8 µM)
COc1ccc(NC(=O)c2c(Nc3ccccc3)sc(C(=O)NN=Cc3ccc(OC)c(O)c3)c2NC(C)=O)cc1 | HCT-116 | cell growth or viability, SRB |  | 10 µM, 48 h | viability | 35.6%
Cc1ccc2nc(-c3ccccn3)c(CN(CC(C)C)c3cccc(C(F)(F)F)c3)n2c1 | Leishmania infantum | parasite growth |  | intracellular, amastigote | EC50 | 3160 nM
COc1ccc(NC(=O)c2c(Nc3ccccc3)sc(C#N)c2NC(=O)CNc2ccc([N+](=O)[O-])cc2)cc1 | HCT-116 | cell growth or viability, SRB |  | 10 nM, 48 h | viability | 92.4%
O=C(O)CN1C(=O)/C(=C/c2ccc(-c3ccc(N(c4ccccc4)c4ccccc4)cc3)c3ccccc23)SC1=S | Streptococcus mutans | microbial growth, broth dilution | ATCC25175 |  | MIC | 1000 µg/mL (≈ 1750 µM)
Cc1c(C)c2c(c(C)c1O)CCC(C)(C(=O)O)O2 (stereo not shown) |  | lipid peroxidation, inhibitor |  |  | IC50 | 107 µg/mL (≈ 427 µM)
COc1ccc(NC(=O)c2c(Nc3ccccc3)sc(C(=O)NN=Cc3ccc(Cl)cc3)c2NC(C)=O)cc1 | HCT-116 | cell growth or viability, SRB |  | 100 µM, 48 h | viability | 50.9%
COc1ccc2nc(-c3cc(N(C)C)ccn3)c(N(C)c3ccc(F)cc3)n2c1 | Leishmania infantum | parasite growth |  | intracellular, amastigote | EC50 | 1580 nM
O=C(O)CN1C(=O)/C(=C/c2c3ccccc3c(-c3ccc(N(c4ccccc4)c4ccccc4)cc3)c3ccccc23)SC1=S | Streptococcus mutans | microbial killing, broth dilution | ATCC25175 |  | MBC | > 1000 µg/mL
COc1cccc(-c2nc3ccccn3c2Nc2ccc(F)cc2)n1 | Leishmania infantum | parasite growth |  | 5 days, intracellular, amastigote | EC50 | > 63100 nM
COc1ccc(C=NNC(=O)c2sc(Nc3ccccc3)c(C(=O)Nc3ccc(OC)cc3)c2NC(C)=O)cc1 | HCT-116 | cell growth or viability, SRB |  | 10 nM, 48 h | viability | 86.1%
COc1ccc(/C=C/c2coc3ccc(OC)cc3c2=O)cc1 | HSC-2 | cell growth or viability, MTT |  | 21 h | CC50 | 2500 nM
COc1cccnc1-c1nc2ccccn2c1Nc1ccc(F)cc1 | Leishmania infantum | parasite growth |  | 5 days, intracellular, amastigote | EC50 | 31600 nM
NC(=O)N1c2ccccc2C=Cc2ccccc21 |  | MES seizures | rat | oral | ED50 | 10.9 mg/kg
O=C1NC(=S)N/C1=C\c1ccc(-c2ccc(N(c3ccccc3)c3ccccc3)cc2)cc1 | Streptococcus mutans | microbial killing, broth dilution | ATCC25175 |  | MBC | > 1000 µg/mL
COc1ccc(NC(=O)c2c(Nc3ccccc3)sc(C#N)c2NC(=O)CNc2ccc(Cl)cc2)cc1 | HCT-116 | cell growth or viability, SRB |  | 1 µM, 48 h | viability | 60.1%
O=C(O)CN1C(=O)/C(=C/c2c3ccccc3c(-c3ccc(N(c4ccccc4)c4ccccc4)cc3)c3ccccc23)NC1=S | Streptococcus mutans | microbial killing, broth dilution | ATCC25175 |  | MBC | > 1000 µg/mL
CNC(=O)c1cc(Oc2ccc(NC(=O)Nc3ccc(Cl)c(C(F)(F)F)c3)cc2)ccn1 | HCT-116 | cell growth or viability, SRB |  | 1 nM, 48 h | viability | 100%
CN(C)C(=O)c1ccc(-c2c(-c3ccccn3)nc3n2CCC3)cc1 | Leishmania infantum | parasite growth |  | 5 days, intracellular, amastigote | EC50 | 39800 nM
